This is a sample that favours compounds with a hit; in the whole collection about 1.3% have one here.
C-LANA FP: inhibitors of KSHV C-LANA binding to DNA, primary screen, biochemical, fluorescence polarization, FAM-LBS DNA, MBP-C-LANA, single point; inhibition, % at 9 µM; actives 0.078% (n = 340,000); AID 504423, 2011;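 active means highest replicate inhibition at or above 60% at 9 µM, even if other replicates fall short; inactive means all replicates below 60% inhibition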
RTF Ca sens inh: cardiac RTF calcium sensitivity inhibitors, primary screen, biochemical, IANBD-TnC fluorescence, EC70 calcium. actives 0.12% (n = 340,000). Troponin I, cardiac muscle (Homo sapiens) + Troponin T, cardiac muscle (Homo sapiens) + …. inhibition, % at 7.15 µM. IANBD-labeled cardiac RTF, Ca2+ fluorescence;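 active means inhibition above the mean inhibition of all tested compounds plus 3 SD, cut at about 17% in these data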;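 further: assay run at fixed EC70 calcium of 1.6 mM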
CAL PDZ FP-1: CAL PDZ peptide-binding inhibitors, primary screen, biochemical, fluorescence polarization, Cer-tagged CAL PDZ, HTS; Golgi-associated PDZ and coiled-coil motif-containing protein (Homo sapiens), Q9HD26; purified CAL PDZ, TMR-peptide fluorescence polarization, 1 h; inhibition, % at 20 µM; actives 0.02% (n = 330,000); AID 504414, 2011;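 active means highest replicate inhibition of at least 40%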
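Assay system – tagged CAL PDZ protein CerCALP, purified · Timing – 1 h at RT · Compound – single point, 20 µM · Measured by – fluorescence polarization from S- and P-plane intensities, G-factor corrected · Evaluation – inhibition from polarization loss · Probe or stimulus – TMR reporter peptide T*-PRC34 · Buffer or medium – pH 7.4 phosphate-saline buffer, reducing agent, detergent, IgG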
CAL PDZ FP-2: untagged CAL PDZ binding inhibitors, primary screen, biochemical, fluorescence polarization, HTS | AID 602252, 2012 | purified CAL PDZ, TMR-peptide fluorescence polarization, 1 h | inhibition, % at 24.9 µM | actives 0.92% (n = 300,000);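 active means mean inhibition of at least 30% with at least half of replicates also reaching 30%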
Keap1-Nrf2 PPI: Keap1-Nrf2 protein-protein interaction inhibitors, primary screen, biochemical, fluorescence polarization, single point | Kelch-like ECH-associated protein 1 (Homo sapiens), Q14145 | Keap1 Kelch-Nrf2 peptide fluorescence polarization, 1536-well | inhibition, % at 9.4 µM | actives 0.15% (n = 340,000); in the data active means inhibition above about 12%;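 further: human Keap1 Kelch domain with fluorescein labeled Nrf2 9mer peptide probe; higher means more block of Keap1 binding to Nrf2 peptide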
Target sequence (Q14145 whole entry, looked up, the tested form may be a part): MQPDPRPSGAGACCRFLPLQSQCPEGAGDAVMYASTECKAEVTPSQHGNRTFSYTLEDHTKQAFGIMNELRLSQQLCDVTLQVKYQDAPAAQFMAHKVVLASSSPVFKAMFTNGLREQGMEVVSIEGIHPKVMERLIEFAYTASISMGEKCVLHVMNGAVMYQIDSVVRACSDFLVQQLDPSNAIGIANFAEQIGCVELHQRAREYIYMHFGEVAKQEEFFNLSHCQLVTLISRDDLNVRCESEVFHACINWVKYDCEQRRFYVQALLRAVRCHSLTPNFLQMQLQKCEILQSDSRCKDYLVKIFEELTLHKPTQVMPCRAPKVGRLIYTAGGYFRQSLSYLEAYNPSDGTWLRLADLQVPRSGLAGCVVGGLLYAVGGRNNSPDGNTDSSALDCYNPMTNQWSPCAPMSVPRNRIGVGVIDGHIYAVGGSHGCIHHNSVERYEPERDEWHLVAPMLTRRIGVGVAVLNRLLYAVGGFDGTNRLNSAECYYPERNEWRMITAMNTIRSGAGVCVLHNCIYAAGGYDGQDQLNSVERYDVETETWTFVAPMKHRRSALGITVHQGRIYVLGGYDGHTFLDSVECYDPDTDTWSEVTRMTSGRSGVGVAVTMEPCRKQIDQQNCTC
RTF Ca sens act: cardiac RTF calcium sensitivity activators, primary screen, biochemical, IANBD-TnC fluorescence, EC20 calcium | activation, % at 7.2 µM | IANBD-labeled TnC RTF fluorescence at EC20 calcium; 0% EC20 calcium, 100% full calcium | Troponin I, cardiac muscle (Homo sapiens) + Troponin T, cardiac muscle (Homo sapiens) + … | AID 493008, 2010 | actives 0.24% (n = 340,000);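 active means activation above the mean over all tested compounds plus 3 SD, cut at about 30% in these data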;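 further: rise in fluorescence read as greater calcium sensitivity of cardiac thin filaments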
Of the large screens only hits and unclear results are named; the others gave an inactive call.

Cc1n[nH]c(C)c1S(=O)(=O)N1CCN(S(=O)(=O)c2ccccc2C#N)CC1	none
O=C(NC(N1CCOCC1)C(Cl)(Cl)Cl)c1ccc(F)cc1 (centres undefined)	CAL PDZ FP-2 75.5
CCCCN(CC)CCCNC(=O)c1cn(C)c(=O)c2c1c1ccccc1n2C	CAL PDZ FP-2 36.8 (no result: CAL PDZ FP-1)
CCN1/C(=C/C(C)=O)Sc2ccc(OC)cc21	CAL PDZ FP-2 48.4
CCN(CC)S(=O)(=O)c1ccc(N2CC(C(=O)NCCC3=CCCCC3)CC2=O)cc1 (centres undefined)	CAL PDZ FP-2 45.2
COC(=O)c1c(C)nc2nonc2c1N	CAL PDZ FP-2 172
O=C(CN1CCN(C(=O)c2ccco2)CC1)Nc1ccc(F)cc1F	CAL PDZ FP-2 89
Cc1ccc(-c2nc(C)sc2CC(=O)OCC(=O)Nc2ccc(F)c(Cl)c2)cc1	CAL PDZ FP-2 54.3
O=C(C1=C(O)C(=O)N(CCN2CCOCC2)C1c1ccccc1)c1cccs1 (centres undefined)	CAL PDZ FP-2 31.5
C=CCOc1ccc(C2C(C(=O)c3cccs3)=C(O)C(=O)N2c2nnc(C)s2)cc1 (centres undefined)	RTF Ca sens act 44.3
CC(=O)Nc1cccc(NC(=O)CSc2nc(=O)n3cccc(C)c3n2)c1	none
Cc1ccc(C)c(N2CCN(C(=O)CN3C(=S)NC(C)(C)CC3C)CC2)c1 (centres undefined)	RTF Ca sens act 30.6
Nc1cccc(/C=C/c2ccncc2)c1	CAL PDZ FP-2 74
Brc1ccc(-c2noc(C3CCCCC3)n2)cc1	CAL PDZ FP-2 107
COc1cc(OC)cc(C(=O)NNC(=S)NC(=O)c2cccnc2)c1	CAL PDZ FP-2 61
O=c1c(CO)cc(CO)cc(CO)c1O	none
O=C(c1cccc(C(=O)N2CCN(Cc3ccccc3)CC2)c1)N1CCN(Cc2ccccc2)CC1	none
COc1ccc2c(-c3ccc(OCCN4CCCCC4)cc3)c(-c3ccccc3OC)sc2c1	CAL PDZ FP-2 32
CCN(C(=O)CSc1nc2cc(C(=O)O)ccc2c(=O)n1-c1ccccc1F)C1CCS(=O)(=O)C1 (centres undefined)	none
CCCn1nnnc1NCc1c(Cl)cccc1Cl	none
COc1ccc(-n2c(O)c(/C=N/NS(=O)(=O)c3cccc([N+](=O)[O-])c3)c3ccccc3c2=O)cc1OC	RTF Ca sens act 33
O=C(OCC(=O)c1ccc(Cl)s1)c1cncc(Br)c1	none
O=C1c2ccc([N+](=O)[O-])cc2C(=O)N1c1ccc([N+](=O)[O-])cn1	none
Cc1ccc(N=C2NC(=O)CS2)cc1	none
CC(C)CNC(=O)C(=O)NC1CCCC1	none
CCN(CC)Cc1nc2c(c(=O)[nH]1)C(CC)(CC)Cc1ccccc1-2	none (no result: CAL PDZ FP-1)
Cc1ccc(S(=O)(=O)N2CCCCC2C)cc1[N+](=O)[O-] (centres undefined)	none (no result: CAL PDZ FP-2)
CN(C)c1ccc(/C=C(/C#N)C(=O)Nc2nc3c(s2)CCN(Cc2ccccc2)C3)cc1	RTF Ca sens act 51
CCOc1cc(S(=O)(=O)N(CC)CC)ccc1Cl	none
O=C(NCc1ccccn1)c1ccc2nc(C3CCCCC3)oc2c1	none
COc1ccc(/C=N/Nc2cc(C)nc3ccc(OC)cc23)c(OC)c1	CAL PDZ FP-1 45
COc1ccc(CNC(=O)c2ccc(CS(=O)Cc3ccc(Cl)cc3)o2)cc1 (centres undefined)	none
CCOC(=O)CC(=O)Nc1nnc(C(C)C)s1	CAL PDZ FP-2 37.9
O=C(Nc1ccc(F)cc1F)c1ccc(S(=O)(=O)N2CCCCC2)cc1	CAL PDZ FP-2 33.5
COc1ccc(OC)c2cc3ccccc3cc12	Keap1-Nrf2 PPI 24.6
O=C(Nc1ccc(Nc2ccccc2)cc1)c1cccc(F)c1	none
COc1ccc(Nc2nc(N3CCN(C)CC3)nc3ccccc23)c(OC)c1	CAL PDZ FP-2 53.2
O=C(C1CC(=O)N(c2ccc3c(c2)OCCO3)C1)N1CCN(S(=O)(=O)c2cccc(F)c2)CC1 (centres undefined)	none
O=C(NCC(c1ccco1)N1CCN(c2ccccc2)CC1)C(=O)NC1CCCCC1 (centres undefined)	CAL PDZ FP-2 36
Cc1ccc(CSc2ccc(S(=O)(=O)N3CCCC3)cn2)cc1	CAL PDZ FP-2 71
CCOC(=O)C1=C(CC)Nc2ccccc2N/C1=N\S(=O)(=O)c1ccccc1F	none
Cc1cccnc1NC(=O)CSc1nnc(CNC(=O)c2cccc([N+](=O)[O-])c2)n1C	CAL PDZ FP-2 42
Cc1ccc(-c2n[nH]c(=S)c3ccccc23)cc1S(=O)(=O)NCC1CCCO1 (centres undefined)	CAL PDZ FP-2 38.5
O=C1NC[C@H](c2ccccc2)N(CCC23CC4CC(CC(C4)C2)C3)C1=O	none
CCCn1c(N)c(N(CCOC)C(=O)c2ccc(Cl)c([N+](=O)[O-])c2)c(=O)[nH]c1=O	none
Cc1cccc(CC(=O)NCC(=O)NCc2cc(=O)n(C)c(=O)n2C)c1	CAL PDZ FP-2 62
Cc1ccc(S(=O)(=O)NCCNS(=O)(=O)c2ccccc2Br)cc1	none
NC(=S)N/N=C/c1ccc(-n2nncc2-c2ccc(Cl)cc2)cc1	none
COc1ccccc1OC(C)C(=O)N1CCc2ccccc21 (centres undefined)	none
CC1=Nc2ccccc2/C1=C\c1nc(-c2ccc(F)cc2)oc1O	RTF Ca sens act 83.9
COC(=O)c1c(NC(=O)C2=COCCO2)sc(C)c1C	none
CSc1ccccc1C(=O)Nc1ccc2c(c1)CCC2	CAL PDZ FP-2 68.1
O=C(Nc1cnccn1)Nc1ccccc1F	CAL PDZ FP-2 52
O=C1COc2ccc(C(=O)COC(=O)/C=C/c3ccc(Br)o3)cc2N1	none
CC(C)CNC(=O)c1cccc(NC(=O)c2ccccc2-c2ccccc2C(=O)O)c1	CAL PDZ FP-2 88.6 (no result: CAL PDZ FP-1)
COc1ccccc1CNC(=O)c1cc(S(=O)(=O)N2CCN(c3ccccc3)CC2)ccc1Cl	none
CCCn1nnnc1NCc1cccc(Cl)c1	CAL PDZ FP-2 80
COc1cccc(C(=O)NC2CCCc3ccccc32)c1 (centres undefined)	none
CCOC(=O)C1CCN(C(=O)CCNS(=O)(=O)c2cc(Br)cnc2N)CC1	none (no result: CAL PDZ FP-2)
CCOc1ccc(/C=C/C(=O)Oc2ccccc2)cc1	none
COc1ccc(NS(=O)(=O)c2ccc3oc(=O)ccc3c2)cc1	none (no result: CAL PDZ FP-1)

Screening results deposited in PubChem by several laboratories.
